We go through one molecule from ChEMBL document CHEMBL3797089, “Morusin Induces TRAIL Sensitization by Regulating EGFR and DR5 in Human Glioblastoma Cells” (J Nat Prod, 2016).

In general, IC50 refers to the midpoint of a concentration-inhibition curve.

Activity calls are given as the source filed them. The rule behind the calls is not given here.

The nature of experiment [1]: Cytotoxicity against human U87MG cells assessed as reduction in cell viability measured up to 20 uM after 24 hrs by MTT assay in presence of TRAIL. The class given is functional, U-87MG ATCC. The method, boiled down:
(§1)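 MTT viability. 3–5 × 10^3 cells/well, treated the next day with TRAIL 100 ng/mL plus increasing morusin concentrations for 24 h. 1 mg/mL MTT for 2 h at 37 °C, lysis overnight, OD 570 nm. Living-cell fractions were used for combination index analysis. Mean ± SD, at least three independent experiments.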
A general note: Tetrazolium dyes change colour on reduction, which living cells bring about.

Experiment [2] in a line: Cytotoxicity against human U373MG cells assessed as reduction in cell viability measured up to 20 uM after 24 hrs by MTT assay in presence of TRAIL. The class given is functional, U-373MG ATCC. An outline of the steps: as §1
In experiment [3] the test system is T98G. In words: Induction of apoptosis in human T98G cells assessed as increase in cleaved PARP levels at 2.5 uM after 24 hrs by Western blot analysis in presence of TRAIL. Type of experiment: functional, cell-based. An outline of the steps: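 U87MG and T98G given TRAIL 25 ng/mL plus morusin 2.5 μM together for 24 h; single-agent arms used TRAIL 50 ng/mL or morusin 5 μM. Lysates immunoblotted for cleaved caspase 3, 8, 9 and cleaved PARP, with β-actin as internal control.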
In general terms: A western blot detects proteins with antibodies after separation by electrophoresis.

In experiment [4] the test system is U-87 MG. The experiment can be described thus: Induction of apoptosis in human U87MG cells assessed as apoptic cells at 20 uM after 24 hrs by V-FITC/propidium iodide staining based flow cytometric analysis in presence of TRAIL. The class given is functional, cell-based. The note with it: U-87MG ATCC. An outline of the steps:
(§2)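 (2–3) × 10^5 cells/well given TRAIL 50 ng/mL with morusin 20 μM for 24 h. Annexin V-FITC/PI double staining, flow cytometry; annexin V-positive cells counted as apoptotic. Mean ± SD, t-test against mock.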
(In flow cytometry, cells or beads pass a laser one at a time.)

The subject of experiment [5] is T98G. In words: Induction of apoptosis in human T98G cells assessed as apoptic cells at 20 uM after 24 hrs by V-FITC/propidium iodide staining based flow cytometric analysis in presence of TRAIL. The class given is functional, cell-based. The method, boiled down: as §2
A short description of experiment [6]: Cytotoxicity against human LN18 cells assessed as reduction in cell viability after 24 hrs by MTT assay. The class given is functional, cell-based. The note with it: LN-18, 24 h. The method, boiled down:
(§3)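 Seeded 3–5 × 10^3 cells/well, treated the next day with a range of morusin (DMSO stock) for 24 h, 37 °C, 5% CO2. Then fresh medium with 1 mg/mL MTT for 2 h at 37 °C, lysis buffer overnight at 37 °C, OD 570 nm. Mean ± SD from at least three independent experiments in triplicate.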

The subject of experiment [7] is T98G. The experiment can be described thus: Cytotoxicity against human T98G cells assessed as reduction in cell viability after 24 hrs by MTT assay. Type of experiment: functional, cell-based. An outline of the steps: as §3
A short description of experiment [8]: Reduction of survivin expression in human U87MG cells after 24 hrs by Western blot analysis. The class given is functional, cell-based. The note with it: U-87MG ATCC. An outline of the steps:
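U87MG (MEM) and U373MG (RPMI) cells were given graded morusin concentrations for 24 h. Whole-cell extracts were immunoblotted for anti-apoptotic proteins, with β-actin as loading control.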

Experiment [9] is described as follows: Reduction of XIAP mRNA expression in human U87MG cells at 25 uM by RT-qPCR analysis. The class given is functional, cell-based. The note with it: U-87MG ATCC, TDE = time-dependent effect. An outline of the steps: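 U87MG cells were exposed to 25 μM morusin over a time course. Total RNA (1 μg) was reverse transcribed, and XIAP and survivin transcripts were measured by RT-qPCR against GAPDH. Results are mean ± SD from at least three independent experiments.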

Experiment [10] is described as follows: Reduction of survivin mRNA expression in human U87MG cells after 24 hrs by RT-qPCR analysis. The note with it: U-87MG ATCC. The class given is functional, cell-based. An outline of the steps:
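U87MG cells were treated with graded morusin for 24 h. Total RNA was extracted with TRI Reagent, and 1 μg was reverse transcribed. XIAP and survivin mRNA were quantified by RT-qPCR, normalized to GAPDH. Results are mean ± SD from at least three independent experiments; unpaired t-test.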

A short description of experiment [11]: Reduction of PDGFR expression in human U87MG cells at 25 uM after 24 hrs by Western blot analysis. The class given is functional, cell-based. The note with it: U-87MG ATCC. The method, boiled down: (§4)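 LN18, U87MG, T98G, U251MG and U373MG glioblastoma cells were exposed to morusin for 24 h. Cells were maintained in DMEM, MEM or RPMI with 10% FBS at 37 °C and 5% CO2. Whole-cell lysates were Western blotted for receptor proteins, with β-actin as internal control.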

Experiment [12] can be described thus: Reduction of EGFR expression in human U87MG cells at 25 uM after 24 hrs by Western blot analysis. Type of experiment: functional, cell-based. The note with it: U-87MG ATCC. An outline of the steps: as §4
The target of experiment [13] is Epidermal growth factor receptor (Homo sapiens) (UniProt P00533). In words: Inhibition of EGFR phosphorylation in human U373MG cells measured up to 25 uM after 24 hrs by Western blot analysis. Type of experiment: cell-based. The note with it: U-373MG ATCC. An outline of the steps:
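U87MG and U373MG exposed to a range of morusin concentrations for 24 h. Whole-cell lysates immunoblotted for phosphorylated EGFR, with β-actin as internal control.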

Another experiment relates to LN-18. The experiment can be described thus: Effect on DcR2 expression in human LN18 cells upto 25 uM after 24 hrs by Western blot analysis. The class given is functional, cell-based. An outline of the steps:
(§5)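 Cells exposed to a range of morusin concentrations for 24 h. Cell extracts immunoblotted for DR4, DR5, DcR1 and DcR2, with β-actin as internal control and HRP-conjugated secondary antibodies (1:5000).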

For experiment [14], the system named is U373 MG. The experiment can be described thus: Effect on DcR2 expression in human U373MG cells upto 25 uM after 24 hrs by Western blot analysis. Type of experiment: functional, cell-based. The note with it: U-373MG ATCC. The method, boiled down:
as §5

Experiment [15] relates to U-251. The experiment can be described thus: Effect on DcR2 expression in human U251MG cells upto 25 uM after 24 hrs by Western blot analysis. The class given is functional, cell-based. The method, boiled down:
as §5

For experiment [16], the system named is U-251. In words: Effect on DcR1 expression in human U251MG cells upto 25 uM after 24 hrs by Western blot analysis. Type of experiment: functional, cell-based. The method, boiled down:
as §5

Experiment [17] deals with U373 MG. The experiment can be described thus: Effect on DcR1 expression in human U373MG cells upto 25 uM after 24 hrs by Western blot analysis. The class given is functional, cell-based. The note with it: U-373MG ATCC. The method, boiled down: as §5
Experiment [18] concerns U-87 MG. The experiment can be described thus: Effect on DR4 expression in human U87MG cells upto 25 uM after 24 hrs by Western blot analysis. Type of experiment: functional, cell-based. The note with it: U-87MG ATCC. An outline of the steps: as §5
Experiment [19] concerns U373 MG. In words: Induction of DR5 expression in human U373MG cells at 25 uM by Western blot analysis. The class given is functional, cell-based. The note with it: U-373MG ATCC, TDE = time-dependent effect. The method, boiled down: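 Time course: U87MG and U373MG cells held at 25 μM morusin for the times indicated. Extracts immunoblotted (cIAP1 or DR5), with β-actin as loading control.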

The subject of experiment [20] is U-251. The experiment can be described thus: Induction of DR5 expression in human U251MG cells at 25 uM after 24 hrs by FITC-conjugated flow cytometric analysis. Type of experiment: functional, cell-based. The method, boiled down: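 Cells given 25 μM morusin for 24 h, then stained on ice for 30 min with 0.5 μg/mL FITC-conjugated anti-DR4, anti-DR5 or isotype IgG in FACS buffer. Surface expression read by flow cytometry.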

Experiment [21] can be described thus: Reduction of XIAP expression in human U87MG cells at 25 uM by Western blot analysis. The note with it: U-87MG ATCC, TDE = time-dependent effect. Type of experiment: functional, cell-based. An outline of the steps: (§6)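 Time course: U87MG and U373MG cells were exposed to 25 μM morusin for the indicated times. Whole-cell extracts were Western blotted, with β-actin as internal control.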

Experiment [22] is described as follows: Reduction of XIAP expression in human U373MG cells at 25 uM by Western blot analysis. Type of experiment: functional, cell-based. The note with it: U-373MG ATCC, TDE = time-dependent effect. An outline of the steps:
as §6

The nature of experiment [23]: Reduction of survivin expression in human U373MG cells at 25 uM by Western blot analysis. The note with it: U-373MG ATCC, TDE = time-dependent effect. The class given is functional, cell-based. An outline of the steps: as §6

Epidermal growth factor receptor (Homo sapiens), sequence (P00533 whole entry): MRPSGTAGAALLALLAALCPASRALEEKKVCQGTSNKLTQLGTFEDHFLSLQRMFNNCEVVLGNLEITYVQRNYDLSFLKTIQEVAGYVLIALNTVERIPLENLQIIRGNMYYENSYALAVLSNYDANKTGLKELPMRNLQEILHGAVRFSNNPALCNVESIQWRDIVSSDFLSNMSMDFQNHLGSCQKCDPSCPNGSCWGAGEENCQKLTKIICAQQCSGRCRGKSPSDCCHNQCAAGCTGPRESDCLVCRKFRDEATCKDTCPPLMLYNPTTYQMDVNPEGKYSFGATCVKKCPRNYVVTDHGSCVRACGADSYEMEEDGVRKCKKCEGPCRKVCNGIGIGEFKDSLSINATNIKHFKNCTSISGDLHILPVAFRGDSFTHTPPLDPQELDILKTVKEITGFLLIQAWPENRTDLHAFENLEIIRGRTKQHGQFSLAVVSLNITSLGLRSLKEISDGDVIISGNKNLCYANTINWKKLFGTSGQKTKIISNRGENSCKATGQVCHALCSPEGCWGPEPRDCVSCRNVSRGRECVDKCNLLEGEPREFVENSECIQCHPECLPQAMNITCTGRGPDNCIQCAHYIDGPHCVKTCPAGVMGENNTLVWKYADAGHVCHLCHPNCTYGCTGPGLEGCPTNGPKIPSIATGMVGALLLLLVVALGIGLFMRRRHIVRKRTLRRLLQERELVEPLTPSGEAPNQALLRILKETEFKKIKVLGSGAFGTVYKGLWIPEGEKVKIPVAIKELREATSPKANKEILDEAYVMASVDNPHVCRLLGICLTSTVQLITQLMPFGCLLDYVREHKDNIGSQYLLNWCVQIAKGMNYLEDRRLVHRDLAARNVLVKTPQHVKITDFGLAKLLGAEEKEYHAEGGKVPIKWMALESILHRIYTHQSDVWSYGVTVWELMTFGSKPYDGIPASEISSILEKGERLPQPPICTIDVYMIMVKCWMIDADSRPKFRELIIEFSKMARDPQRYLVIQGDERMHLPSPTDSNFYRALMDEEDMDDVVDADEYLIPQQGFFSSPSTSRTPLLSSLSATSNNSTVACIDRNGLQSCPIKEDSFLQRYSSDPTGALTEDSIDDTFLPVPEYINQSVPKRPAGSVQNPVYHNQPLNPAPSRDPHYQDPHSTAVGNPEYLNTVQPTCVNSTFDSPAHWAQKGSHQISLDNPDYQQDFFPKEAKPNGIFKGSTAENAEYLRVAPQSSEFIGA

With `CC(C)=CCc1c(-c2ccc(O)cc2O)oc2c3c(cc(O)c2c1=O)OC(C)(C)C=C3` [MORUSIN], the CI in experiment [1] and in experiment [2] was below 0.8 in each case. Further, the result (in the experiment on T98G [3]; in the experiment on U-87 MG [4]; with T98G [5]; in [11]; in [12]; with U-251 [20]) was Active. The IC50 (in experiment [6]; in the experiment with T98G [7]) was 24 µM throughout. For the same molecule, the inhibition entry in [8] is “Dose-dependent effect”; in [21] it was “tde”; in experiment [22] it was “tde”; in experiment [23], “tde”. Also, the results for the Activity result (in experiment [9]; in [10]; with U373 MG [19]) were “tde”, “Dose-dependent effect” and “tde”, respectively. Also, the inhibition result in experiment [13] is “Active”. For the same molecule, the result with LN-18, with U373 MG [14], with U-251 [15], with U-251 [16], with U373 MG [17] and in the experiment on U-87 MG [18] was inactive.
